Results reported in paper PMC3177601 (Bioorganic & medicinal chemistry letters, 2009).
Like-named read-outs stand apart in the source and are kept apart here.

Experiments:
M1 = biological target: T1, M1 (Homo sapiens, UniProt P11229); assay: M1 PAM intracellular calcium mobilization assay in M1 CHO cells; type: cell-based; conditions: at 30 μM
T1 sequence (P11229 1-460): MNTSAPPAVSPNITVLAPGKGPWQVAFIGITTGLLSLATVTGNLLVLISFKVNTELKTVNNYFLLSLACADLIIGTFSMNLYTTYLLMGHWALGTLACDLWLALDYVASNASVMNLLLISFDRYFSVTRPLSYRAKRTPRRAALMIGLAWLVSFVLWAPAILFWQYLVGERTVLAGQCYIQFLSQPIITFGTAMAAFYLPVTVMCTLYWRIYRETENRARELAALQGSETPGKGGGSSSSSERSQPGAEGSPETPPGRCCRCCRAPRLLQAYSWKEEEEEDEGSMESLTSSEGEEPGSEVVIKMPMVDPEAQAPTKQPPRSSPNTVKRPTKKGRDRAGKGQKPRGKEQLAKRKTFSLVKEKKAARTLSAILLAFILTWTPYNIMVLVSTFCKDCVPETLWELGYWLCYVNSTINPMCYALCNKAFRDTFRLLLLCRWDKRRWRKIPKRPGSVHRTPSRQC
Procedure, shortened: (§1)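 Test compound at 30 μM is added with an EC20 concentration of ACh. Readout is intracellular calcium mobilization in CHO cells expressing the given mAChR subtype; M2 and M4 cells are co-transfected with Gqi5 for calcium coupling. Values are means of at least three independent determinations.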

M2 = biological target: T2, M2 (Homo sapiens, UniProt P08172); assay: M2 calcium mobilization assay in M2 CHO cells co-transfected with Gqi5; type: cell-based
T2 sequence (P08172 1-466): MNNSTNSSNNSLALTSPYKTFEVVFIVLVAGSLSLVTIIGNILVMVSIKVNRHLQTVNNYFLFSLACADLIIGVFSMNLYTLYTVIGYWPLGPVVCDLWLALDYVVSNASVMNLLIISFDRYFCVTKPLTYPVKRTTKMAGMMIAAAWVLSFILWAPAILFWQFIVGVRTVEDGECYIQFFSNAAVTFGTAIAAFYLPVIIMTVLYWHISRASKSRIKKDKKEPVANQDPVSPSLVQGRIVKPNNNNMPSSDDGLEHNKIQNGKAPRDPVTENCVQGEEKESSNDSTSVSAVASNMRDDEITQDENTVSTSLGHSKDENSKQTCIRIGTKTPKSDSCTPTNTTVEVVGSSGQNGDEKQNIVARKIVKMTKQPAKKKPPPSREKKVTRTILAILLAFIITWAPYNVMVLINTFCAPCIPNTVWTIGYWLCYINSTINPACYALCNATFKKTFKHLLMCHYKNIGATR
Procedure, shortened: as §1

M3 = M3 (Homo sapiens, UniProt P20309); assay: M3 calcium mobilization assay in M3 CHO cells; type: cell-based; conditions: at 30 μM
Chain of M3 (P20309 whole entry): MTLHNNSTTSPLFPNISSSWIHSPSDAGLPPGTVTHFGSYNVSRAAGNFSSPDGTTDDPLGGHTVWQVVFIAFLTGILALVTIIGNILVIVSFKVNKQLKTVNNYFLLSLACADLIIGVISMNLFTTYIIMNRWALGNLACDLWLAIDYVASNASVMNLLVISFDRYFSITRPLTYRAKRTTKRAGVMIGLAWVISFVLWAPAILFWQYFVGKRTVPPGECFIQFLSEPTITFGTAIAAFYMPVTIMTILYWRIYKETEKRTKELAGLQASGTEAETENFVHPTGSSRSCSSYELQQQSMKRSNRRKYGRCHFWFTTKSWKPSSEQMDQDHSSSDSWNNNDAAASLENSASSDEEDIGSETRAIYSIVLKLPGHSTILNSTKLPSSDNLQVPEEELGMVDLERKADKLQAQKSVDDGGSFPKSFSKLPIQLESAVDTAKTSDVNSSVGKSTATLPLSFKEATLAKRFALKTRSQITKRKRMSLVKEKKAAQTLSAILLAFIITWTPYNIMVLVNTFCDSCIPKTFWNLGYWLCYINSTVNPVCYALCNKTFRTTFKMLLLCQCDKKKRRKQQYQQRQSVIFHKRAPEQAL
Procedure, shortened: as §1

M4 = biological target: T3, M4 (Homo sapiens, UniProt P08173); assay: M4 calcium mobilization assay in M4 CHO cells co-transfected with Gqi5; type: cell-based
T3 sequence (P08173 1-479): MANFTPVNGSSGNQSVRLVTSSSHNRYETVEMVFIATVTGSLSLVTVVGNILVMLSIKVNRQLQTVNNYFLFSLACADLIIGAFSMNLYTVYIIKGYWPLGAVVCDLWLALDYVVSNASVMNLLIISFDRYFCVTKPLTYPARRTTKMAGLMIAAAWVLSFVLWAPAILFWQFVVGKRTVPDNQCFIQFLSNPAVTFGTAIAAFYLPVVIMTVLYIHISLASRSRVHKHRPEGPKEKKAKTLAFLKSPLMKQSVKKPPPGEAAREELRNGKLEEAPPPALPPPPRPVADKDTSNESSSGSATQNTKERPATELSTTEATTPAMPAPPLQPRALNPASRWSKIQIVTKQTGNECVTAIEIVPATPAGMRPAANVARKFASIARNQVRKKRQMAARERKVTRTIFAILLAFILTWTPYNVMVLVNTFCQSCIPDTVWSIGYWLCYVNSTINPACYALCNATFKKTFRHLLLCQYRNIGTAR
Procedure, shortened: as §1

M5 [1] = biological target: T4, M5 (Homo sapiens, UniProt P08912); assay: M5 fold-shift experiments of the ACh CRC in M5 CHO cells; type: cell-based; conditions: 30 μM compound
T4 sequence (P08912 1-532): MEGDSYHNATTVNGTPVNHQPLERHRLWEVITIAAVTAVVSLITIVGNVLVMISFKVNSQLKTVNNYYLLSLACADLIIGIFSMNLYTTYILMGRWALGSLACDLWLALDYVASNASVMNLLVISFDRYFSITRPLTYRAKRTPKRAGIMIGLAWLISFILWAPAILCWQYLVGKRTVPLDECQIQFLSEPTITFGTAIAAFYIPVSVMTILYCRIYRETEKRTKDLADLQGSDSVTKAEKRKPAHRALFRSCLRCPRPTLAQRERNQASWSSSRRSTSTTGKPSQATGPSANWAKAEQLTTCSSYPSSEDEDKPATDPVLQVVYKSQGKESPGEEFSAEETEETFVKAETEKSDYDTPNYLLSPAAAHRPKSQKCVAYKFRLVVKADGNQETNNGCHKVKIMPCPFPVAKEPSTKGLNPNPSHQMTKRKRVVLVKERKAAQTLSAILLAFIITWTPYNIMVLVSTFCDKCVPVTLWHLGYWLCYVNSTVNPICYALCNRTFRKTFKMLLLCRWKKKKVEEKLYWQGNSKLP
Procedure, shortened: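 Fold-shift assay in M5 CHO cells: a full ACh concentration-response curve is run with or without 30 μM test compound, read out as intracellular calcium mobilization. Potentiation is taken as the leftward shift of the ACh curve. Values are means of at least three independent determinations.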

M5 [2] = biological target: T4, M5; conditions: 30 μM compound; cited from earlier work
M5 [3] = biological target: T4, M5; conditions: cited from earlier work
M1–M4 = assay: mAChR selectivity CRCs at M1-M5 CHO cells with submaximal ACh; type: cell-based; conditions: CRCs at M1-M5 CHO cells with EC20 of ACh
Procedure, shortened: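 Test compound concentration-response curves are run against an EC20 of ACh in mAChR-expressing CHO cells, read out as intracellular calcium mobilization. M2 and M4 lines are co-transfected with Gqi5. Response is expressed as % of ACh maximum. Values are means of at least three independent determinations.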

[4] = at 30 μM, cells co-transfected with Gqi5

SMILES: O=C1C(=O)N(Cc2ccc(Oc3ccccc3)cc2)c2ccc(OC(F)(F)F)cc21 [VU0400265]
- elevation of an ACh EC20 at M1 (M1): no elevation
- elevation of an ACh EC20 at M2 (M2; [4]): no elevation
- elevation of an ACh EC20 / activation at M3 (M3): no elevation
- elevation of an ACh EC20 at M4 (M4; [4]): no elevation
- leftward shift of the ACh CRC at M5 (M5 [1]): ~ 5 fold

SMILES: O=C1C(=O)N(Cc2ccc(-c3ccccc3)cc2)c2ccc(OC(F)(F)F)cc21 [6a]
- elevation of an ACh EC20 / activation at M3 (M3): only modest activation
- leftward shift of the ACh CRC at M5 (M5 [1]): > 50 fold

SMILES: O=C1C(=O)N(Cc2ccc(-c3ccsc3)cc2)c2ccc(OC(F)(F)F)cc21 [6b]
- leftward shift of the ACh CRC at M5 (M5 [1]): > 50 fold

SMILES: O=C1C(=O)N(Cc2ccc(Br)cc2)c2ccccc21 [VU0119498]
- activity at M2 (M2; Gi/o-coupled M2, cells co-transfected with Gqi5): devoid of activity
- activity at M4 (M4; Gi/o-coupled M4, cells co-transfected with Gqi5): devoid of activity

SMILES: COc1ccc(CN2C(=O)C(=O)c3cc(OC(F)(F)F)ccc32)cc1 [VU0238429]
- leftward shift of the ACh CRC at M5 (M5 [2]): 14 fold
- increase of ACh affinity for M5 (M5 [3]; 30 μM compound): ~ 11 fold
- displacement of [3H]-NMS from binding to M5 (M5 [3]): did not displace

SMILES: COc1ccc(CN2C(=O)C(=O)c3ccc(OC(F)(F)F)cc32)cc1 [compound 11]
- mAChR selectivity (M1–M4): lost

SMILES: O=C1C(=O)N(Cc2ccc(-c3ccccc3)cc2)c2cc(OC(F)(F)F)ccc21 [compound 12]
- mAChR selectivity (M1–M4): lost
